Source: PubChem BioAssay (several laboratories)
Only some compounds are listed: those with a hit (about 2.3% of all), similar ones and a draw of the others.
PP1 inh = blocks human PP1-alpha phosphatase, a PP5 counter-screen; inhibition, % at 6.7 µM; 320,000 compounds, 0.9% hits; P62136; purified PP1alpha, OMFP fluorescence;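 active means inhibition above the mean inhibition of all tested compounds plus 3 SD, computed separately for each screening campaign, cut at about 15% in these data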
UBC13 inh = human UBC13 polyubiquitination inhibition | UBC13 polyubiquitin chain formation, TR-FRET | inhibition, % at 20 µM | 330,000 compounds, 0.47% hits | AID 485273; in the data active means inhibition above about 45%, passing the limit was not always enough
Target sequence (P61088 whole entry, looked up): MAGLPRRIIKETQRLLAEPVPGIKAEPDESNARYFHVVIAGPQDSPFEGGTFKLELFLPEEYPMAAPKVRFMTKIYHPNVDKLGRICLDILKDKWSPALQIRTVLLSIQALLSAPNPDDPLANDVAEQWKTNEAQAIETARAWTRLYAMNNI
CTSL1 counter = counter-screen for PFM18AAP inhibitors: inhibitors of F. hepatica cathepsin L1 | AID 1906 | recombinant F. hepatica cathepsin L1, Z-Leu-Arg-MCA fluorescence | inhibition, % at 5.96 µM | 300,000 compounds, 0.49% hits;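 active means inhibition above the mean of all tested compounds plus 3 SD, set per screening campaign, cut at about 17% in these data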
UCH37 DUB inh = blocks the human deubiquitinase UCH37 | Q9Y5K5 | purified proteasome/UCH37, Ub-AMC cleavage fluorescence | inhibition, % (test concentration not listed) | 330,000 compounds, 0.33% hits;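 active means mean inhibition over replicate wells above about 20%, limit read from the data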
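system = Proteasome-associated human UCH37 deubiquitinase | amount = 0.15 nM proteasome as dispensed | medium = pH 7.4 Tris-HCl (50 mM) with ovalbumin, ATP-MgCl2, DTT | incubation = 30 min preincubation with enzyme, 25 min cleavage at room temperature | detection = AMC fluorescence 355/460 nm | read-out basis = percent inhibition | controls = no-proteasome and no-compound wells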
PREPL inhibitor = human PREPL enzyme inhibition; Q4J6C6; recombinant PREPL, fluorescence polarization activity-based probe; inhibition, % at 5.96 µM; 320,000 compounds, 0.68% hits; AID 2751; in the data active means inhibition above about 43%
PP5 primary = inhibitors of human protein phosphatase 5 (PP5) | P53041 | purified PP5c, OMFP substrate fluorescence | 320,000 compounds, 0.18% hits | inhibition, % at 6.7 µM | AID 1987;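 active means inhibition above the campaign's mean inhibition across all tested compounds plus 3 SD, cut at about 9.5% in these data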
Target sequence (P53041 whole entry, looked up): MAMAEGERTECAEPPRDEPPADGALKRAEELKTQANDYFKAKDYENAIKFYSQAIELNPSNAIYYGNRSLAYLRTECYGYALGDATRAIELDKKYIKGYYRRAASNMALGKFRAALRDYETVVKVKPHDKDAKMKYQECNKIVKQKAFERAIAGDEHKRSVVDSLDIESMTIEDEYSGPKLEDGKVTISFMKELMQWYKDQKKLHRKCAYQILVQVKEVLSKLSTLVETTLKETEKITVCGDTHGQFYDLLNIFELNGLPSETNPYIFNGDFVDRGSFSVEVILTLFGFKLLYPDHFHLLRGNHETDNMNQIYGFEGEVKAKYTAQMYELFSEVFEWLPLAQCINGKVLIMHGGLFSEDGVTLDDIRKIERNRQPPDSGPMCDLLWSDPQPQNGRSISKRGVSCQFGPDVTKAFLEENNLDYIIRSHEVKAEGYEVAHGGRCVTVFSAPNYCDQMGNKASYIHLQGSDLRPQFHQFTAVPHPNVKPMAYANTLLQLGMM
Hits are given with their value; - = inactive; . = no result given; ! = not confirmed by another sample.

SMILES	PP1 inh	UBC13 inh	CTSL1 counter	UCH37 DUB inh	PREPL inhibitor	PP5 primary
Brc1ccc(C=NNc2ncnc3c2cnn3Cc2ccccc2)cc1	.	.	.	-	.	.
Cc1ccc(S(=O)(=O)CCC(=O)Nc2nc(-c3ccncc3)cs2)cc1	-	-	-	-	-	-
COCCNC(=O)C(=O)Nc1cc2c3c(c1)C(C)C(=O)N3CCC2 (stereo not given)	-	-	18	-	-	-
CCc1ccc(S(=O)(=O)Nc2cc(SCC(=O)O)c(O)c3ccccc23)cc1	-	-	-	-	-	-
COc1ccc(N=Cc2nc(-c3ccccc3)oc2OC(C)=O)cc1	-	-	20	-	-	-
COc1cc(C=NNC(=O)c2cc(O)cc(O)c2)ccc1OC(=O)c1ccccc1	.	.	.	-	.	.
COc1ccc(-c2[nH]ncc2-c2ccc(Cl)cc2)c(O)c1	-	-	17.3	-	-	-
CC(=O)c1cccc2c(O)c(C3=Nc4ccccc4C3=O)[nH]c12	-	-	-	28	-	-
Cc1nc2ccccc2cc1C(=O)NN=Cc1ccccc1[N+](=O)[O-]	.	.	.	-	.	.
Cc1ccc2c(c1)C(=O)C(=O)N2CCCOc1ccccc1	-	-	-	-	-	-
COc1ccc(CC(=O)NN=Cc2cc([N+](=O)[O-])cc(Br)c2O)cc1	.	.	.	-	.	.
COC(=O)C1C2CC3c4[nH]c5cc(OC)ccc5c4CCN3CC2CC(OC(=O)CC(C)=O)C1OC (stereo not given)	.	.	.	-	.	.
Cc1cc(C)c(NC(=O)c2cc(C(=O)O)ccc2C(=O)O)c([N+](=O)[O-])c1	-	-	-	47	-	-
CC(C)(C)N1C(=O)[C@H]2[C@@H](c3ccc(Br)cc3)N3C(=O)N(c4ccccc4)C(=O)[C@@]3(Cc3ccccc3)[C@H]2C1=O	-	-	-	27	-	-
Cc1ccccc1SCC(=O)NN=Cc1ccc(F)cc1	.	.	.	-	.	.
C/C(=C\C=C\c1ccccc1)C(=O)c1c(C)cc(C)[nH]c1=O	-	-	22	-	-	-
O=C(O)CCCN1C(=O)/C(=C\c2ccco2)SC1=S	.	.	.	-	.	.
Cc1ccc(OCC(=O)Nc2cc(NC(=O)COc3ccc(C)c(C)c3)cc(C(=O)O)c2)cc1C	16	-	-	-	-	-
CCS(=O)(=O)c1ccc(OC)c(N=Nc2ccc(O)c3ncccc23)c1	15.2	-	-	-	-	-
Cc1[nH]c2ccccc2c1/C=N/NC(N)=S	-	-	92	.	-	-
Cc1ccc2nc(NCCNC(=O)c3ccccc3)c(C#N)cc2c1	-	-	38	-	-	-
CC1=NN(S(=O)(=O)c2ccc(Cl)cc2Cl)C(=O)c2ccccc2O1	-	-	56	-	-	-
S=C(N/N=C/c1ccc(Cl)cc1)N1CCOCC1	-	-	19	.	-	-
Cc1ccc(C(=O)Nc2ccc(C(=O)N/N=C/c3ccccn3)cc2)cc1	-	-	19	.	-	-
COc1cccc(C=Nn2c(C)nc3ccccc32)c1OC	.	.	.	-	.	.
SMILES	PP1 inh	UBC13 inh	CTSL1 counter	UCH37 DUB inh	PREPL inhibitor	PP5 primary
O=C(NCc1ccco1)/C(=C/C=C/c1ccccc1)NC(=O)c1ccco1	-	-	27	-	-	-
COc1ccc(C(=O)c2ccc(Cl)cc2)c2ccccc12	-	-	-	-	-	-
CC(C)CC(C(=O)OCC(=O)Nc1cccc(Cl)c1)N1C(=O)C2CC=CCC2C1=O (stereo not given)	-	-	21.7	-	-	-
Cc1ccc(C2=NN=C(NC(=O)CSc3nnc4c5ccccc5n(C)c4n3)SC2)cc1	22	-	-	-	-	-
CCCOc1ccc(-c2c(C(=O)NN=CC3CCCCC3)nnn2-c2nonc2N)cc1	.	.	.	-	.	.
Cc1cccc(OCC(=O)Nc2ccc(NC(=O)c3ccccc3)cc2)c1	-	-	-	-	-	-
O=C(NN=CCCc1ccccc1)c1ccccc1	.	.	.	-	.	.
COc1ccc([N+](=O)[O-])cc1C=NNC(=O)CNC(=O)C(c1ccccc1)c1ccccc1	.	.	.	-	.	.
N#C/C(=C/c1cn(-c2ccccc2)nc1-c1cccc(S(=O)(=O)N2CCCC2)c1)C(=O)NCc1ccco1	15.8	-	-	-	-	-
Cc1cc(C)cc(-n2c3nc4ccccc4nc3c3c(=O)n(Cc4ccco4)cnc32)c1	20	-	-	-	-	-
Cc1nn(-c2ccccn2)c2c1C(c1c(F)cccc1Cl)C1=C(N2)c2ccccc2C1=O (stereo not given)	17	-	-	-	-	-
Cn1cccc1C=NNC(=O)c1ccc(OC(F)(F)C(F)F)cc1	.	.	.	-	.	.
COC(=O)c1ccc(-n2c(C)cc(C(=O)COC(=O)CC3Sc4ccccc4NC3=O)c2C)cc1 (stereo not given)	-	-	-	-	-	-
O=C(Nc1ccc(-c2nc3ncccc3o2)cc1)c1ccco1	-	-	-	-	-	-
O=C(NN=Cc1ccccn1)c1ccc(Br)o1	.	.	.	-	.	.
CCCCCCOc1ccc(C=NNC(=O)C2CC2)cc1	.	.	.	-	.	.
NCCCS(=O)(=O)O	-	-	19!	-	-	-
COc1ccccc1NC(=O)CC(C)=NNC(=O)COc1c(Br)cc(Br)cc1OC	.	.	.	-	.	.
C(/C=C/c1ccccc1)=NNc1nc2ccccc2[nH]1	.	.	.	-	.	.
Cc1ccccc1OCc1nnc(SCC(=O)Nc2ccc3nc(SCC(=O)Nc4ccccc4)sc3c2)n1C	16.8	-	-	-	-	-
CCNC(=O)c1c(O)c2ccccc2[nH]c1=O	-	-	-	-	-	-
O=C(Nc1ccccc1C(=O)NN=Cc1ccco1)c1ccccc1Cl	.	.	.	-	.	.
COc1ccc(NC(=O)c2cc3cccc(OC)c3oc2=Nc2ccc(C(=O)O)cc2)cc1OC	.	.	.	24	.	.
Cc1cccc(OCCCN2C(=O)C(=O)c3cc(C)ccc32)c1	16	-	-	-	-	-
Cc1nc(N2N=C(c3ccc(Cl)cc3)CC2c2ccco2)sc1C(=O)N(C)C (stereo not given)	-	-	25	-	-	-
SMILES	PP1 inh	UBC13 inh	CTSL1 counter	UCH37 DUB inh	PREPL inhibitor	PP5 primary
Cc1ccc(S(=O)(=O)Oc2ccc(C=NNC(=O)c3c(Cl)cnn3C)cc2)cc1	.	.	.	-	.	.
NC(=S)N/N=C1\CCSc2ccc(Cl)cc21	-	-	26	.	-	-
CC1(C)Cc2ccccc2C(=O)N1	-	-	-	25.7	-	-
CCN(CC)S(=O)(=O)c1cccc(NC(=O)COC(=O)CNC(=O)c2cccc(F)c2)c1	-	-	18	-	-	-
Cc1[nH]c2ccccc2c1C=NNC(=O)Cn1nnc(-c2ccccc2)n1	.	.	.	-	.	.
Cc1ccc(S(=O)(=O)N(CCC#N)CCN2CCCC2)cc1	-	-	78	-	-	-
CCOc1ccc(C2C(C(=O)c3ccc(C)o3)=C(O)C(=O)N2Cc2cccnc2)cc1 (stereo not given)	15	-	-	-	-	-
COC(=O)c1c(NC(=O)CN2C(=O)NC3(CCC(C(C)(C)C)CC3)C2=O)sc2c1CCCCC2 (stereo not given)	-	-	-	-	-	-
O=C(O)COc1ccc(C=NNC(=O)COc2nsnc2N2CCOCC2)cc1	.	.	.	-	.	.
CCc1ccc(N=CC2=C(O)CC(c3ccco3)CC2=O)cc1 (stereo not given)	-	-	17	-	-	-
CC(CC(=O)Nc1ccc(Cl)cc1)=NNC(=O)C(=O)NCCO	.	.	.	-	.	.
Cc1noc(NS(=O)(=O)c2ccc(NC(=O)C(Cl)(Cl)Cl)cc2)c1C	-	-	-	-	-	-
COc1ccc(Cl)cc1NC(=O)CN(C)C(=O)Cn1c(=O)oc2ccccc21	-	-	-	-	-	-
